Laboratory results as given in ChEMBL document CHEMBL3608281, “Synthesis and biological evaluation of novel 3,9-substituted β-carboline derivatives as anticancer agents” (Bioorg Med Chem Lett, 2015).

Columns and labels:
[1] = test system: MCF7; experiment: Cytotoxicity against human MCF7 cells; type: functional, cell-based
[2] = Cytotoxicity against human 2774 cells incubated for 48 hrs by MTT assay; type: functional, cell-based
In short: (§1)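 Human tumour lines (HL-60 leukemia, Hep3B liver, H460 lung, A498 renal, COLO205 colon, 2774 and SK-OV-3 ovarian) and normal Detroit 551 skin fibroblasts were exposed to a range of concentrations for 48 h. IC50 is the concentration giving 50% proliferation inhibition, as the mean of three independent determinations.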

[3] = test system: COLO 205; experiment: Cytotoxicity against human COLO205 cells incubated for 48 hrs by MTT assay; type: functional, cell-based; details: COLO 205, 48 h; in short: as §1
[4] = test system: SK-OV-3; experiment: Cytotoxicity against human SKOV3 cells incubated for 48 hrs by MTT assay; type: functional, cell-based; details: SK-OV-3, 48 h; in short: as §1
[5] = test system: A498; experiment: Cytotoxicity against human A498 cells incubated for 48 hrs by MTT assay; type: functional, cell-based; details: A498, 48 h
[6] = Cytotoxicity against human Hep3B cells incubated for 48 hrs by MTT assay; type: functional, cell-based, Hep 3B2; in short: as §1
[7] = test system: HL-60; experiment: Cytotoxicity against human HL60 cells incubated for 48 hrs by MTT assay; type: functional, cell-based; details: HL-60, 48 h; in short: as §1
[8] = Cytotoxicity against human H460 cells incubated for 48 hrs by MTT assay; type: functional, cell-based; details: NCI-H460, 48 h; in short: as §1
[9] = test system: Detroit 551; experiment: Cytotoxicity against human Detroit 551 cells incubated for 48 hrs by MTT assay; type: cell-based; details: Detroit 551, 48 h; in short: as §1

OCc1ccc2c(c1)c1ccccc1n2Cc1ccc(Cl)nc1
IC50 [1]: 20 µM

CCOC(=O)c1cc2c3ccccc3n(Cc3cc(OC)c(OC)c(OC)c3)c2cn1
IC50 [2]: > 100 µM
IC50 [3]: > 100 µM
IC50 [4]: > 100 µM
IC50 [5]: > 100 µM
IC50 [6]: > 100 µM
IC50 [7]: 21.9 µM
IC50 [8]: > 100 µM
IC50 [9]: > 100 µM

CCOC(=O)c1cc2c3ccccc3n(Cc3ccc(F)cc3)c2cn1
IC50 [2]: > 100 µM
IC50 [3]: > 100 µM
IC50 [4]: > 100 µM
IC50 [5]: 50.4 µM
IC50 [6]: > 100 µM
IC50 [7]: > 100 µM
IC50 [8]: > 100 µM
IC50 [9]: > 100 µM

CCOC(=O)c1cc2c3ccccc3n(Cc3ccncc3)c2cn1
IC50 [2]: > 100 µM
IC50 [3]: > 100 µM
IC50 [4]: > 100 µM
IC50 [5]: > 100 µM

CCOC(=O)c1cc2c(cn1)[nH]c1ccccc12
IC50 [2]: > 100 µM
IC50 [3]: > 100 µM
IC50 [4]: > 100 µM
IC50 [5]: > 100 µM
IC50 [6]: > 100 µM
IC50 [7]: > 100 µM
IC50 [8]: > 100 µM
IC50 [9]: > 100 µM

O=C(O)c1cc2c3ccccc3n(Cc3ccc(Cl)cc3)c2cn1
IC50 [3]: 26.5 µM
IC50 [5]: 9.9 µM
IC50 [6]: 1.2 µM
IC50 [7]: 3.9 µM
IC50 [8]: 15.1 µM

O=C(O)c1cc2c3ccccc3nc-2c[nH]1
IC50 [2]: > 100 µM
IC50 [3]: 49.6 µM
IC50 [4]: > 100 µM
IC50 [5]: > 100 µM
IC50 [6]: 75 µM
IC50 [7]: 75 µM
IC50 [8]: 70.5 µM
IC50 [9]: > 100 µM

CCOC(=O)c1cc2c3ccccc3n(Cc3cc(OC)cc(OC)c3)c2cn1
IC50 [2]: > 100 µM
IC50 [3]: > 100 µM
IC50 [4]: 24.4 µM
IC50 [5]: > 100 µM
IC50 [6]: > 100 µM
IC50 [7]: > 100 µM
IC50 [8]: > 100 µM
IC50 [9]: > 100 µM

OCc1cc2c3ccccc3nc-2c[nH]1
IC50 [2]: > 100 µM
IC50 [3]: > 100 µM
IC50 [4]: > 100 µM
IC50 [5]: > 100 µM
IC50 [6]: > 100 µM
IC50 [7]: > 100 µM
IC50 [8]: > 100 µM
IC50 [9]: > 100 µM

CCOC(=O)c1cc2c3ccccc3n(Cc3ccccn3)c2cn1
IC50 [3]: 38.7 µM
IC50 [5]: 46.3 µM
IC50 [6]: > 100 µM
IC50 [7]: > 100 µM
IC50 [8]: > 100 µM
IC50 [9]: > 100 µM

CCOC(=O)c1cc2c3ccccc3n(Cc3ccccc3)c2cn1
IC50 [2]: 26.8 µM
IC50 [3]: > 100 µM
IC50 [4]: 3 µM
IC50 [5]: 48.2 µM
IC50 [6]: > 100 µM
IC50 [7]: > 100 µM
IC50 [8]: > 100 µM
IC50 [9]: 50 µM
